Rows were chosen to be rich in hits. Some 2.3% of all compounds tested hit in one or more screens of this group.
TRPC6 act – activators of mouse TRPC6 channel; Q61143; HEK293-TRPC6 membrane potential dye fluorescence; active compounds read high; B-score at 10 µM; hit rate 0.13% among 310,000; AID 2550;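 active means B-score of the integrated fluorescence ratio above library mean plus 3 SD, and starting fluorescence ratio within library mean plus 5 SD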;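 further: higher score means more depolarization so channel activation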
TRPC4 act – opens the mouse TRPC4 cation channel | Q9QUQ5 | HEK293 TRPC4beta/mu-opioid, Fluo4 calcium fluorescence; active compounds read high | B-score at 10 µM | hit rate 0.49% among 310,000 | AID 2237;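 active means B-score above 5 SD of library B-scores, and initial fluorescence ratio not above library mean plus 5 SD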;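 further: positive B-score marks a calcium rise read as TRPC4 activation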
Target sequence (Q9QUQ5 whole entry, looked up): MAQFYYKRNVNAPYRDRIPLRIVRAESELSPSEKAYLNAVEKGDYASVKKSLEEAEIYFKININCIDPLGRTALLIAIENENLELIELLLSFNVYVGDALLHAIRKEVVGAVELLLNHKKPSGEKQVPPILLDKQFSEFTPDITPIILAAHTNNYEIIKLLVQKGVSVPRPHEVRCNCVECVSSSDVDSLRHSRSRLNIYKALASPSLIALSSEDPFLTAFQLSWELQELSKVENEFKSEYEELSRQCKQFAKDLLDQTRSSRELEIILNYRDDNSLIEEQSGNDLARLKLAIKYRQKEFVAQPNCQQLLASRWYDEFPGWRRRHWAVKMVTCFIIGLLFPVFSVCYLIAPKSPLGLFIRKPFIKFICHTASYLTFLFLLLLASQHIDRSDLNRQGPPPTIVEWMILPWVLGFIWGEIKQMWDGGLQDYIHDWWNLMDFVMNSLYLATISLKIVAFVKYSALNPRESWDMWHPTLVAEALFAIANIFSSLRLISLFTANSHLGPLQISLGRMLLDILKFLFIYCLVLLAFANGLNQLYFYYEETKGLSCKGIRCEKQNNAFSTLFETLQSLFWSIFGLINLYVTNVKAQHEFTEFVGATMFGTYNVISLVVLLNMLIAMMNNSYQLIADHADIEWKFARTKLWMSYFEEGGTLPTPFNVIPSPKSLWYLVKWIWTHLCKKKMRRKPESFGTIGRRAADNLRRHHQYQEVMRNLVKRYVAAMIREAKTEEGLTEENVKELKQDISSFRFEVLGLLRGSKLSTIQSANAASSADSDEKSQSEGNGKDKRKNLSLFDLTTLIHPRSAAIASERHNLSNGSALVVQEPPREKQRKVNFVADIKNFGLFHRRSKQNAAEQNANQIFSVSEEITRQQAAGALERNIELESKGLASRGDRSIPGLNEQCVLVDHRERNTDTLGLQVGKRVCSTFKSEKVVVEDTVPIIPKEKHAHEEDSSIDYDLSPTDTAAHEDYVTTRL
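Incubation: 45 min room-temperature Fluo4 loading, 110 s read / System: HEK293 cells stably co-expressing mouse TRPC4beta and mu-opioid receptor / Signal: Fluo4 fluorescence, kinetic / Control set: buffer (low) and maximal DAMGO (high) / Measure: integrated baseline-normalised fluorescence ratio, converted to per-well B score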
TRPC4 inh – blocks the mouse TRPC4 cation channel. HEK293 TRPC4beta/mu-opioid, DAMGO-evoked Fluo4 calcium flux; active compounds read low. B-score at 10 µM. hit rate 0.39% among 300,000. AID 2247;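 active means B-score over 3 SD under the library average, no early fluorescence shift, positive overall ratio signal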
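System: stable TRPC4beta/mu-opioid receptor HEK293 cells; Dosing: single-point compound dosing; Measured by: Fluo4 Ca2+ flux fluorescence; Read-out basis: per-well B score of integrated baseline-normalized Fluo4 ratio.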
TRPC4 PAM – allosteric potentiators of mouse TRPC4 channel. HEK293 TRPC4beta/mu-opioid, DAMGO EC20, Fluo-4 Ca2+ flux; active compounds read high. B-score at 10 µM. hit rate 0.42% among 310,000;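 active means B-score of calcium response area above 5 SD of library B-scores, with initial fluorescence ratio within 5 SD of library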;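 further: B-score of integrated fluorescence ratio over time as area under calcium response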
TRPC6 inhibitor – blocks the mouse TRPC6 cation channel. HEK293-TRPC6, membrane potential dye, ACh-evoked depolarization; active compounds read low. hit rate 1.1% among 310,000. B-score at 10 µM. Q61143. AID 2553;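 active means B-score under library mean minus 3 SD, initial fluorescence not abnormally high, positive integrated signal ratio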;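 further: B-score derived from integrated fluorescence ratio over the kinetic read; more negative B-score means stronger inhibition of depolarization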
TRPC4 sel inh 2 – second selectivity test of TRPC6 inhibitors: effect on mouse TRPC4; shares compounds with TRPC6 inhibitor; HEK293 TRPC4/MOR, membrane potential dye fluorescence; channel activated by saturating DAMGO dose; inhibition, % at 10 µM; hit rate 42% among 920;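 active means compounds whose fluorescence signal differed from control wells by over 3 SD, either direction, in both duplicate plates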
TRPC4 spec – tests whether TRPC6 inhibitors also affect mouse TRPC4. shares compounds with TRPC6 inhibitor. HEK293 TRPC4/mu-opioid, membrane potential fluorescence. activity change, negative = inhibition, % at 10 µM. hit rate 61% among 920;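 active means rise or fall in signal beyond 3 SD of buffer-only wells in both replicate plates, either sign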;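 further: integrated kinetic ratio of fluorescence range over baseline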
HEK293 MPD ctr 2-1 – parental HEK293 nonspecific activity of TRPC6 inhibitors, second screen; hit rate 31% among 920; shares compounds with TRPC6 inhibitor; signal change vs control, % at 10 µM; parental HEK293 membrane potential dye fluorescence; maximal acetylcholine challenge after compound addition; AID 2779;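 active means membrane potential signal moving either way by over 3 SD of the maximum-effect control, in both duplicate plates, meaning non-specific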
HEK293 MPD ctr-1 – counter-screen for TRPC6 inhibitors: effect in parental HEK293 cells | shares compounds with TRPC6 inhibitor | parental HEK293 membrane potential dye fluorescence | membrane potential signal change, % at 10 µM | hit rate 60% among 920 | AID 2780;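 active means membrane potential signal shifting up or down by more than 3 SD of buffer-only wells, on both duplicate plates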
HEK293 MPD ctr-2 – counter-screen for TRPC6 modulators: effect in parental HEK293 cells | shares compounds with TRPC6 inhibitor | membrane potential dye fluorescence | membrane potential signal change, % at 10 µM | hit rate 51% among 2,400;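 active means membrane potential signal moves up or down beyond 5 SD from buffer-only wells, on both duplicate plates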
HEK293 MPD ctr 2-2 – second counter-screen for TRPC6 modulators: effect in parental HEK293 cells. shares compounds with TRPC6 inhibitor. membrane potential dye fluorescence; after compound, maximal acetylcholine stimulation. inhibition, % at 10 µM. hit rate 14% among 2,400;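 active means membrane potential signal drops by more than 5 SD from the mean control signal, in both duplicate plates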;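 further: plate controls were acetylcholine ECmax control wells for no effect and buffer only wells for full effect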
TRPC4/MOR mod – selectivity of TRPC6 modulators against mouse TRPC4; shares compounds with TRPC6 inhibitor; HEK293 TRPC4/mu-opioid, membrane potential fluorescence; percent change from control (negative = decrease, positive = increase), % at 10 µM; hit rate 69% among 2,400;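 active means membrane potential signal moved up or down beyond 5 SD of buffer control wells, in both duplicate plates, actives on both sides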;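 further: plate controls were assay buffer wells for no effect and DAMGO maximal-effect wells for full effect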
TRPC4/MOR inh 2 – mouse TRPC4 off-target activity of TRPC6 modulators, second screen | shares compounds with TRPC6 inhibitor | inhibition, % at 10 µM | HEK293 TRPC4/mu-opioid, membrane potential dye fluorescence; stimulated with maximal-effect DAMGO | hit rate 55% among 2,400;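 active means drop in membrane potential signal beyond 5 SD of the control wells in both duplicate plates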;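 further: TRPC4 counter screen for TRPC6 hits run under conditions tuned for TRPC6 not TRPC4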
TRPC6 inh conf – mouse TRPC6 inhibitor confirmation; shares compounds with TRPC6 inhibitor; hit rate 43% among 3,300; HEK293-TRPC6, membrane potential dye, ACh-evoked depolarization; inhibition, % at 10 µM;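 active means fluorescence ratio falls more than 5 SD below the full-stimulation control mean, in both duplicate runs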;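 further: integrated fluorescence ratio of peak minus minimum over baseline after agonist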
TRPC6 act conf – mouse TRPC6 activator confirmation | HEK293-TRPC6 membrane potential dye fluorescence, FDSS | shares compounds with TRPC6 inhibitor | AID 488961 | activation, % at 10 µM | hit rate 11% among 2,800;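 active means ratio signal rise beyond 5 SD above unstimulated control wells' mean, seen in both duplicate runs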;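 further: plate controls were buffer EC0 wells for no effect and acetylcholine ECmax response for full effect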
* marks the source's active call; other numbers are inactive results; i = inactive; / = no result given.

SMILES | TRPC6 act | TRPC4 act | TRPC4 inh | TRPC4 PAM | TRPC6 inhibitor | TRPC6 inh conf | TRPC6 act conf | others
COc1ccc(Cl)cc1N/C(N)=N/c1nc(C)cc(C)n1 | i | i | -7* | i | -5.6* | i | i | HEK293 MPD ctr-2=i;HEK293 MPD ctr 2-2=i;TRPC4/MOR mod=-10%*;TRPC4/MOR inh 2=i
COc1ccc(N2CCN(c3cc(C)c4ccc(O)cc4n3)CC2)cc1 | i | i | i | i | i | / | /
Cc1cc2oc(=O)cc(CN3CCN(C/C=C/c4ccccc4)CC3)c2cc1O | i | i | i | i | i | / | /
CCOC(=O)CC1C(=O)NCCN1C(=O)c1sc2ccccc2c1Cl (centres undefined) | i | i | i | i | i | / | /
Cc1ccc(S(=O)(=O)N(Cc2ccc(F)cc2)Cc2ccco2)cc1 | i | i | i | i | i | / | /
COc1ccc(OC)c(C(c2nnnn2Cc2ccccc2)N2CCN(C3CCCCC3)CC2)c1 (centres undefined) | i | i | i | i | -5.7* | 40%* | / | HEK293 MPD ctr-2=132%*;HEK293 MPD ctr 2-2=i;TRPC4/MOR mod=i;TRPC4/MOR inh 2=65%*
C/C(=N\NC(=O)c1ccncc1)c1cccc(NC(=O)c2ccc(C(C)(C)C)cc2)c1 | i | i | i | i | i | / | /
COc1ccc(-c2nnc3sc(C4CCCCC4)nn23)cc1OC | 13* | i | i | i | i | i | 86%* | HEK293 MPD ctr-2=144%*;HEK293 MPD ctr 2-2=i;TRPC4/MOR mod=40%*;TRPC4/MOR inh 2=i
O=C(COc1ccc(Br)cc1CNC1CCCCC1)NCCc1ccccc1 | i | i | i | i | -5.1* | i | / | HEK293 MPD ctr-2=212%*;HEK293 MPD ctr 2-2=i;TRPC4/MOR mod=41%*;TRPC4/MOR inh 2=62%*
O=C(Nc1ccc(-c2ccc(N3CCCCC3)nn2)cc1)c1ccco1 | i | i | i | i | i | / | /
COc1ccc(Cn2c(=N)c(C(=O)NCC3CCCO3)cc3c(=O)n4ccccc4nc32)cc1 (centres undefined) | i | i | i | i | -6.5* | 44%* | i | HEK293 MPD ctr-2=i;HEK293 MPD ctr 2-2=i;TRPC4/MOR mod=-10%*;TRPC4/MOR inh 2=36%*
Cc1cccc(N2CCN(S(=O)(=O)c3ccc4c(c3)CCCN4C(=O)C3CCC3)CC2)c1C | i | i | i | i | i | / | /
Cc1ccc(N(CC(=O)NC2CCCCC2)C(=O)CCC(=O)Nc2nccs2)cc1 | i | i | i | i | i | / | /
Cc1ccc(Sc2c([N+](=O)[O-])c(C)nn2C)cc1 | i | i | i | i | -8.3* | 85%* | i | TRPC4 sel inh 2=i;TRPC4 spec=i;HEK293 MPD ctr 2-1=-4.0%*;HEK293 MPD ctr-1=i

Compound activity from PubChem BioAssay.
